Measurements of several laboratories.
Each line is one published result; the experiments were not run side by side.
ATXN3: Ataxin-3 (ATXN3, Homo sapiens, UniProt P54252)
ADRA2C: Alpha-2C adrenergic receptor (ADRA2C, Homo sapiens, UniProt P18825)
PDE3A: cGMP-inhibited 3',5'-cyclic phosphodiesterase 3A (PDE3A, Homo sapiens, UniProt Q14432)

| SMILES | target | assay | conditions | inhibition |
| --- | --- | --- | --- | --- |
| CCN(CC)CCCC[C@H](NC(=O)[C@H](CC(C)C)NC(=O)[C@H](C)NC(=O)[C@H](Cc1ccccc1)NC(=O)c1ccc(C(C)(C)C)cc1)C(=O)N[C@@H](CO)C(=O)OC | 5-hydroxytryptamine receptor 1A (HTR1A, Homo sapiens, UniProt P08908) | ligand displacement, radioligand | 10 µM | 19% |
| Cn1cc(-c2cccc(N3CCc4c(sc5c4CC(C)(C)C5)C3=O)c2CO)cc(Nc2ccncn2)c1=O | Leucine-rich repeat serine/threonine-protein kinase 2 (LRRK2, Homo sapiens, UniProt Q5S007, G2019S) | enzyme activity, inhibitor | 1 µM | -15% |
| CN(C)C(=O)COC(=O)Cc1ccc(OC(=O)c2ccc(NC(=N)N)cc2)cc1 | ATXN3 | enzyme activity, inhibitor | 10 µM | 3% |
| C#Cc1n[nH]c2c(-c3cn([C@@H](C)c4ccccn4)c(=O)[nH]c3=O)cc(F)cc12 | Phosphatidylinositol 3-kinase catalytic subunit type 3 (PIK3C3, Homo sapiens, UniProt Q8NEB9) | enzyme activity, inhibitor | 0.1 µM | 8.6% |
| O=C(Nc1cccnn1)N1CCN([C@@H]2CCOc3cc(C(F)(F)F)ccc32)CC1 | ADRA2C | cell-free assay | 20 µM | 23% |
| COCc1c(-c2cc3cc(C)cc(OC)c3s2)c2c(N)ncnn2c1CN1CCNC(=O)C1 | ADRA2C | ligand displacement, radioligand | 10 µM | 31% |
| C[C@@H]1CCCN1CCCCOc1ccc2occc(=O)c2c1 | Bile salt-activated lipase (Homo sapiens, UniProt P19835) | enzyme activity, inhibitor, fluorescence | 10 µM | 6% |
| N=C(N)c1ccc2cc(OC(=O)c3ccc(N=C(N)N)cc3)ccc2c1 | ATXN3 | enzyme activity, inhibitor | 10 µM | 0% |
| C#Cc1n[nH]c2c(-c3cn([C@@H](C)c4ccccc4)c(=O)[nH]c3=O)cc(F)cc12 | Phosphatidylinositol 4-phosphate 3-kinase C2 domain-containing subunit alpha (PIK3C2A, Homo sapiens, UniProt O00443) | enzyme activity, inhibitor | 0.1 µM | 11.7% |
| Clc1ccc2c(C3CCN(CCc4c[nH]c5ccccc45)CC3)c[nH]c2c1 | PDE3A | enzyme activity, inhibitor | 10 µM | -1% |
| c1ccc(C(NCCNC(c2ccccc2)c2ccccc2)c2ccccc2)cc1 | PDE3A | cell-free assay, inhibitor | 10 µM | 0% |
| COc1cc(Nc2ncc(F)c(Nc3ccc4c(n3)NC(=O)C(C)(C)O4)n2)cc(OC)c1OC | Serine/threonine-protein kinase RIO2 (RIOK2, Homo sapiens, UniProt Q9BVS4) | binding | 10 µM | 83% |
| Cn1cc(-c2cc(F)cc(N3CCn4c(cc5c4CCCC5)C3=O)c2CO)cc(Nc2ccc(N3CCN(C4COC4)CC3)cn2)c1=O | Serine/threonine-protein kinase PAK 3 (PAK3, Homo sapiens, UniProt O75914) | enzyme activity, inhibitor | 0.1 µM | 16% |
